From ChEMBL document CHEMBL4190191, “Cyclic Diarylheptanoids from Corylus avellana Green Leafy Covers: Determination of Their Absolute Configurations and Evaluation of Their Antioxidant and Antimicrobial Activities” (J Nat Prod, 2017)
Active and inactive are the calls of the source. The calls are words filed in the database; no cut-off is given here.

Assays:
Plasma [1] = assay: Antioxidant activity in human plasma assessed as inhibition of H2O2-induced lipid peroxidation at 10 uM after 30 mins by TBARS assay relative to control; assay type: functional, cell-free
Procedure, shortened: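 Fresh plasma from medication-free donors was incubated for 30 min at 37 °C with compound (0.1–100 μM) plus 2 mM H2O2. Lipid peroxidation was quantified as TBARS. Data are from 5–9 independent experiments, as mean ± SD.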

Plasma [2] = assay: Antioxidant activity in human plasma assessed as inhibition of H2O2/Fe2+-induced lipid peroxidation at 10 uM after 30 mins by TBARS assay relative to control; assay type: functional, cell-free
Procedure, shortened: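 Human donor plasma was incubated for 30 min at 37 °C with compound at 10 μM plus 4.7 mM H2O2, 3.8 mM […] and 2.5 mM EDTA. Peroxidation was read as TBARS concentration.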

A549 = assay: Cytotoxicity against human A549 cells at 10 to 100 uM by MTT assay; assay type: cell-based; conditions: a549, 100 µM
Procedure, shortened: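 A549 human lung adenocarcinoma cells were kept in DMEM with 10% FBS, 1% penicillin/streptomycin and 2 mM L-glutamine, at 37 °C under 5% CO2. Viability was measured by MTT assay after exposure to 10–100 μM.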

[3] = Cytotoxicity against human DeFew cells at 10 to 100 uM by MTT assay; assay type: cell-based
Procedure, shortened: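 DeFew human B-lymphoma cells were maintained in RPMI 1640 with 10% FBS, 1% penicillin/streptomycin and 2 mM L-glutamine, in humidified 5% CO2 at 37 °C. Cells were exposed to 10–100 μM, and viability was read by MTT.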

Bacillus cereus [4] = assay: Antimicrobial activity against Bacillus cereus DSM 4384 assessed as growth inhibition at 40 ug per disc after 24 to 48 hrs (reference value: 0 millimeter); assay type: functional; conditions: read-out: DIZ
Escherichia coli [5] = assay: Antimicrobial activity against Escherichia coli DSM 8579 assessed as growth inhibition at 40 ug per disc after 24 to 48 hrs (reference value: 0 millimeter); assay type: functional; conditions: read-out: DIZ
Bacillus cereus [6] = assay: Antimicrobial activity against Bacillus cereus DSM 4313 assessed as growth inhibition at 40 ug per disc after 24 to 48 hrs (reference value: 0 millimeter); assay type: functional; conditions: read-out: DIZ
Pseudomonas aeruginosa [7] = assay: Antimicrobial activity against Pseudomonas aeruginosa DSM 50071 assessed as growth inhibition at 40 ug per disc after 24 to 48 hrs (reference value: 0 millimeter); assay type: functional; conditions: read-out: DIZ
Staphylococcus aureus [8] = assay: Antimicrobial activity against Staphylococcus aureus DSM 25923 assessed as growth inhibition at 40 ug per disc after 24 to 48 hrs (reference value: 0 millimeter); assay type: functional; conditions: read-out: DIZ
Escherichia coli [9] = assay: Antimicrobial activity against Escherichia coli DSM 8579 assessed as growth inhibition at 10 ug per disc after 24 to 48 hrs (reference value: 0 millimeter); assay type: functional; conditions: read-out: DIZ
Bacillus cereus [10] = assay: Antimicrobial activity against Bacillus cereus DSM 4384 assessed as growth inhibition at 10 ug per disc after 24 to 48 hrs (reference value: 0 millimeter); assay type: functional; conditions: read-out: DIZ
Bacillus cereus [11] = assay: Antimicrobial activity against Bacillus cereus DSM 4313 assessed as growth inhibition at 10 ug per disc after 24 to 48 hrs (reference value: 0 millimeter); assay type: functional; conditions: read-out: DIZ
Pseudomonas aeruginosa [12] = assay: Antimicrobial activity against Pseudomonas aeruginosa DSM 50071 assessed as growth inhibition at 10 ug per disc after 24 to 48 hrs (reference value: 0 millimeter); assay type: functional; conditions: read-out: DIZ
Staphylococcus aureus [13] = assay: Antimicrobial activity against Staphylococcus aureus DSM 25923 assessed as growth inhibition at 10 ug per disc after 24 to 48 hrs (reference value: 0 millimeter); assay type: functional; conditions: read-out: DIZ
Escherichia coli [14] = assay: Antimicrobial activity against Escherichia coli DSM 8579 assessed as growth inhibition at 20 ug per disc after 24 to 48 hrs (reference value: 0 millimeter); assay type: functional; conditions: read-out: DIZ
Bacillus cereus [15] = assay: Antimicrobial activity against Bacillus cereus DSM 4384 assessed as growth inhibition at 20 ug per disc after 24 to 48 hrs (reference value: 0 millimeter); assay type: functional; conditions: read-out: DIZ
Bacillus cereus [16] = assay: Antimicrobial activity against Bacillus cereus DSM 4313 assessed as growth inhibition at 20 ug per disc after 24 to 48 hrs (reference value: 0 millimeter); assay type: functional; conditions: read-out: DIZ
Pseudomonas aeruginosa [17] = assay: Antimicrobial activity against Pseudomonas aeruginosa DSM 50071 assessed as growth inhibition at 20 ug per disc after 24 to 48 hrs (reference value: 0 millimeter); assay type: functional; conditions: read-out: DIZ
Staphylococcus aureus [18] = assay: Antimicrobial activity against Staphylococcus aureus DSM 25923 assessed as growth inhibition at 20 ug per disc after 24 to 48 hrs (reference value: 0 millimeter); assay type: functional; conditions: read-out: DIZ
Bacillus cereus [19] = assay: Antimicrobial activity against Bacillus cereus DSM 4313 assessed per disc after 24 hrs by resazurin dye-based microtiter-plate assay; assay type: functional
Procedure, shortened: (§1)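 Resazurin microtiter-plate broth dilution. Samples in DMSO were twofold serially diluted in Mueller-Hinton broth with isosensitized broth and resazurin indicator. Bacteria were added to about 5 × 10^5 cfu/mL. Ciprofloxacin served as positive control and DMSO as negative control. Plates were run in triplicate at 37 °C for 24 h. MIC is the lowest concentration […].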

Bacillus cereus [20] = assay: Antimicrobial activity against Bacillus cereus DSM 4384 assessed per disc after 24 hrs by resazurin dye-based microtiter-plate assay; assay type: functional; procedure, shortened: as §1
Escherichia coli [21] = assay: Antimicrobial activity against Escherichia coli DSM 8579 assessed per disc after 24 hrs by resazurin dye-based microtiter-plate assay; assay type: functional; procedure, shortened: as §1
Pseudomonas aeruginosa [22] = assay: Antimicrobial activity against Pseudomonas aeruginosa DSM 50071 assessed per disc after 24 hrs by resazurin dye-based microtiter-plate assay; assay type: functional; procedure, shortened: as §1
Staphylococcus aureus [23] = assay: Antimicrobial activity against Staphylococcus aureus DSM 25923 assessed per disc after 24 hrs by resazurin dye-based microtiter-plate assay; assay type: functional; procedure, shortened: as §1

SMILES	inhibition (Plasma [1])	inhibition (Plasma [2])	Activity (A549)	Activity [3]	zone of inhibition at 40 µg/disc (Bacillus cereus [4])	zone of inhibition at 40 µg/disc (Escherichia coli [5])	zone of inhibition at 40 µg/disc (Bacillus cereus [6])	zone of inhibition at 40 µg/disc (Pseudomonas aeruginosa [7])	zone of inhibition at 40 µg/disc (Staphylococcus aureus [8])	zone of inhibition at 10 µg/disc (Escherichia coli [9])	zone of inhibition at 10 µg/disc (Bacillus cereus [10])	zone of inhibition at 10 µg/disc (Bacillus cereus [11])	zone of inhibition at 10 µg/disc (Pseudomonas aeruginosa [12])	zone of inhibition at 10 µg/disc (Staphylococcus aureus [13])	zone of inhibition at 20 µg/disc (Escherichia coli [14])	zone of inhibition at 20 µg/disc (Bacillus cereus [15])	zone of inhibition at 20 µg/disc (Bacillus cereus [16])	zone of inhibition at 20 µg/disc (Pseudomonas aeruginosa [17])	zone of inhibition at 20 µg/disc (Staphylococcus aureus [18])	other results
O=C(/C=C/c1ccc(O)c(O)c1)O[C@@H]1C[C@](O)(C(=O)O)C[C@@H](OC(=O)/C=C/c2ccc(O)c(O)c2)[C@H]1O	24.2%	25.5%	Non-Toxic	Non-Toxic	0 mm	8.33 mm	0 mm	0 mm	6.67 mm	–	–	–	–	–	–	–	–	–	–	–
C[C@@H]1O[C@@H](Oc2c(-c3ccc(O)cc3)oc3cc(O)cc(O)c3c2=O)[C@H](O)[C@H](O)[C@H]1OC(=O)/C=C/c1ccc(O)cc1	31.8%	39.7%	Non-Toxic	Non-Toxic	9.67 mm	8.66 mm	5.33 mm	9.67 mm	10.7 mm	3 mm	5 mm	2.33 mm	0 mm	5 mm	4.33 mm	5 mm	3.33 mm	0 mm	6.67 mm	–
COC(=O)CC(O)(CC(=O)O)C(=O)O (stereo unspecified)	inactive	inactive	Non-Toxic	Non-Toxic	0 mm	10 mm	5.67 mm	0 mm	10.7 mm	–	–	–	–	–	–	–	–	–	–	–
COC(=O)CC(O)(CC(=O)OC)C(=O)OC	inactive	inactive	Non-Toxic	Non-Toxic	0 mm	11.3 mm	0 mm	6.67 mm	11.3 mm	–	–	–	–	–	–	–	–	–	–	–
C[C@@H]1O[C@@H](Oc2c(-c3cc(O)c(O)c(O)c3)oc3cc(O)cc(O)c3c2=O)[C@H](O)[C@H](O)[C@H]1O	44.4%	34.1%	Non-Toxic	Non-Toxic	0 mm	9.67 mm	0 mm	5 mm	6.33 mm	–	–	–	–	–	–	–	–	–	–	–
COc1cc(/C=C/C(=O)CC(=O)/C=C/c2ccc(O)c(OC)c2)ccc1O	21.1%	22.9%	–	–	–	–	–	–	–	–	–	–	–	–	–	–	–	–	–	–
O=C1Cc2ccc(O)c(c2)-c2cc(ccc2O)C[C@@H](O)[C@@H](O)[C@@H](O)[C@H]1O (mixture of isomers)	33.3%	14.4%	Non-Toxic	Non-Toxic	11.3 mm	10.3 mm	10.7 mm	10 mm	10.7 mm	4.67 mm	5.67 mm	5.67 mm	5 mm	6.33 mm	10 mm	9.67 mm	9.67 mm	8.67 mm	10 mm	MIC (Bacillus cereus [19]): 5 µg; MIC (Bacillus cereus [20]): 5 µg; MIC (Escherichia coli [21]): 10 µg; MIC (Pseudomonas aeruginosa [22]): 10 µg; MIC (Staphylococcus aureus [23]): 30 µg
O=C1CCc2ccc(O[C@@H]3O[C@H](CO)[C@@H](O)[C@H](O)[C@H]3O)c(c2)-c2cc(ccc2O)C[C@@H](O)[C@H](O)[C@H]1O (mixture of isomers)	14.7%	23.3%	Non-Toxic	Non-Toxic	0 mm	0 mm	5 mm	9 mm	11.3 mm	0 mm	0 mm	0 mm	0 mm	0 mm	0 mm	0 mm	0 mm	0 mm	0 mm	MIC (Bacillus cereus [19]): 30 µg; MIC (Bacillus cereus [20]): 50 µg; MIC (Escherichia coli [21]): 50 µg; MIC (Pseudomonas aeruginosa [22]): 30 µg; MIC (Staphylococcus aureus [23]): 30 µg
O=C1CCc2ccc(O)c(c2)-c2cc(ccc2O)C[C@@H](O)[C@H](O)[C@H]1O (mixture of isomers)	32.2%	24.4%	Non-Toxic	Non-Toxic	10.7 mm	11.7 mm	10.7 mm	10.7 mm	5.67 mm	9.33 mm	5 mm	5 mm	4.67 mm	0 mm	9.67 mm	5 mm	5 mm	4.67 mm	0 mm	MIC (Bacillus cereus [19]): 4 µg; MIC (Bacillus cereus [20]): 4 µg; MIC (Escherichia coli [21]): 10 µg; MIC (Pseudomonas aeruginosa [22]): 10 µg; MIC (Staphylococcus aureus [23]): 30 µg
O=C1/C=C/CCc2ccc(O[C@@H]3O[C@H](CO)[C@@H](O)[C@H](O)[C@H]3O)c(c2)-c2cc(ccc2O[C@H]2OC[C@H](O)[C@H](O)[C@H]2O)CC1 (mixture of isomers)	12.6%	18.1%	Non-Toxic	Non-Toxic	0 mm	10 mm	5 mm	4.67 mm	10 mm	–	–	–	–	–	–	–	–	–	–	–
C[C@@H]1O[C@@H](Oc2c(-c3ccc(O)cc3)oc3cc(O)cc(O)c3c2=O)[C@H](O)[C@H](O)[C@H]1O [AFZELIN]	5.7%	20.1%	Non-Toxic	Non-Toxic	5 mm	10 mm	0 mm	4 mm	10.3 mm	–	–	–	–	–	–	–	–	–	–	–
O=C(O)CC(O)(CC(=O)O)C(=O)O [CITRIC ACID]	inactive	inactive	Non-Toxic	Non-Toxic	0 mm	10.7 mm	10 mm	9.33 mm	10.7 mm	–	–	–	–	–	–	–	–	–	–	–
